Paper PMC6300088 (Pharmaceutical Biology, 2018)
≈ marks a conversion by molar mass, not a printed value. Read-outs that look alike come from different tables or passages of the source.

Legend:
[1] = system: MCF7MX (BCRP overexpressing human epithelial breast cancer cell line); settings: read-out: IC50 against MCF7MX; ref Mirzaei et al. [2017]; cited from earlier work
[2] = system: L5178Y human ABCB1-transfected subline (MDR); assay: Cytotoxic effect; type: cell-based, mouse; settings: 24 h; for IC50: L5178Y, read-out: CA on MDR cells (IC50); for CA on MDR cells (IC50): cytotoxic activity, MTT, mean ± SD, n = 3
[3] = system: L5178Y mouse T-cell lymphoma cells: parent, PAR cells; assay: Cytotoxic effect; type: cell-based; settings: 24 h; for IC50: Mus musculus, L5178Y, read-out: CA on PAR cells (IC50)
[4] = system: L5178Y mouse T-cell lymphoma cells: parent, PAR cells; assay: Antiproliferative effect; type: cell-based; settings: 72 h, read-out: AA on PAR cells (IC50)
[5] = system: L5178Y human ABCB1-transfected subline (MDR); assay: Antiproliferative effect; type: cell-based, mouse; settings: 72 h, read-out: AA on MDR cells (IC50)
ABCB1 (P-glycoprotein) = type: cell-based, human; settings: for FL-1 (mean fluorescence intensity of the cells): MDR cells, rhodamine 123; for FAR (fluorescence activity ratio): rhodamine 123 retention
[6] = system: multidrug resistant mouse T-lymphoma cells overexpressing the ABCB1 transporter; assay: Checkerboard combination assay with doxorubicin; type: cell-based; settings: MDR cells
Procedure, shortened: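 L5178Y mouse T-lymphoma cells transfected with human ABCB1 (MDR), 6 × 10^3 per well in McCoy's 5A. Checkerboard layout with doxorubicin diluted horizontally (final concentration stated as 17.242 μM) and test compound diluted vertically. Incubated 72 h at 37 °C in 5% CO2. MTT added (5 mg/mL stock) for 4 h at 37 °C, then 10% SDS in 0.01 M HCl overnight at 37 °C.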

[7] = system: NIH/3T3 mouse embryonic fibroblast cell line; assay: Cytotoxic effect; type: cell-based; settings: cytotoxic activity on normal murine fibroblasts, 24 h, MTT, mean ± SD, n = 3
[8] = system: HCT-15 (colon cancer) cells; settings: HCT-15 cells; ref Kim et al. [2007]; cited from earlier work
HL-60/MX2 (MDR) = settings: read-out: IC50 against HL-60/MX2; ref Kubrak et al. [2017]; cited from earlier work
[9] = system: CEM/C1 (lymphoblastic leukaemia); settings: read-out: IC50 against CEM/C1; ref Kubrak et al. [2017]; cited from earlier work

IC50 [4]	Structure (SMILES)	IC50 [2]	IC50 [3]	IC50 [5]	FL-1 (mean fluorescence intensity of the cells) (ABCB1 (P-glycoprotein); 2 µM)	FAR (fluorescence activity ratio) (ABCB1 (P-glycoprotein); 2 µM)	FL-1 (mean fluorescence intensity of the cells) (ABCB1 (P-glycoprotein); 20 µM)	FAR (fluorescence activity ratio) (ABCB1 (P-glycoprotein); 20 µM)	other results
	COc1c2occc2cc2ccc(=O)oc12 [8-Methoxypsoralen]								IC50 [1]: 0.0011 ± 0.00091 µM
0.054 ± 0.005 µM	COc1cccc2c1C(=O)c1c(O)c3c(c(O)c1C2=O)C[C@@](O)(C(=O)CO)C[C@@H]3O[C@H]1C[C@H](N)[C@H](O)[C@H](C)O1 [Doxorubicin, doxorubicin, reference compound]	7.15 ± 0.358 µM	0.377 ± 0.02 µM	0.468 ± 0.065 µM					
52.3 ± 2.12 µM	CC(C)(O)[C@H](O)COc1c2occc2cc2ccc(=O)oc12 [Heraclenol (9), heraclenol]	> 100 µM	> 100 µM	46.6 ± 0.47 µM	0.995	1.37		1.30	CA on MDR cells (IC50) [2]: no toxic effects; CA on PAR cells (IC50) ([3]; cytotoxic activity, MTT, mean ± SD, n = 3): no toxic effects
26 ± 1.27 µM	CC1(C)O[C@H]1COc1c2ccoc2cc2oc(=O)ccc12 [Oxypeucedanin (3), oxypeucedanin]	66.7 µM	40.3 ± 0.63 µM	28.9 ± 0.73 µM	0.9	0.76	2.62	2.22	ED50, cell proliferation [8]: 3.4 ± 0.3 µg/mL (≈ 11.9 µM); FAR (fluorescence activity ratio) (ABCB1 (P-glycoprotein); 20 µM, listed as oxypeucedanin (3)): moderate ABCB1 inhibiting effect; Interaction ([6]; listed as Oxypeucedanin): Slight synergism; Interaction ([6]; listed as oxypeucedanin (3)): slight synergistic effect
	COc1cc2c(cc1OC)CN(CCc1ccc(NC(=O)c3cc(OC)c(OC)cc3NC(=O)c3cnc4ccccc4c3)cc1)CC2 [Tariquidar, tariquidar, reference compound]								FL-1 (mean fluorescence intensity of the cells) (ABCB1 (P-glycoprotein); 0.02 µM): 119; FAR (fluorescence activity ratio) (ABCB1 (P-glycoprotein); 0.02 µM): 100.68; FAR (fluorescence activity ratio) (ABCB1 (P-glycoprotein); 0.02 µM, listed as tariquidar): 100
	COc1c2ccoc2c(OC)c2oc(=O)ccc12 [isopimpinellin]								IC50 (HL-60/MX2 (MDR)): 26 ± 5.7 µM
	COc1c2ccoc2c(OCC=C(C)C)c2oc(=O)ccc12 [phellopterin]								IC50 [9]: 8 ± 4 µM

Structure (SMILES)	IC50 [4]	IC50 [2]	IC50 [3]	IC50 [5]	FL-1 (mean fluorescence intensity of the cells) (ABCB1 (P-glycoprotein); 2 µM)	FAR (fluorescence activity ratio) (ABCB1 (P-glycoprotein); 2 µM)	FL-1 (mean fluorescence intensity of the cells) (ABCB1 (P-glycoprotein); 20 µM)	FAR (fluorescence activity ratio) (ABCB1 (P-glycoprotein); 20 µM)	other results
CC1(C)O[C@@H]1COc1c2occc2cc2ccc(=O)oc12 [Heraclenin (8), heraclenin]	32.7 ± 2.4 µM	83.9 ± 1.68 µM	65.8 ± 1 µM	46.5 ± 1.22 µM	0.942	1.29	0.57	0.78	Interaction ([6]; listed as Heraclenin): Slight synergism; Interaction ([6]; listed as heraclenin (8)): slight synergistic effect
CC(C)=CCOc1c2occc2cc2ccc(=O)oc12 [Imperatorin (6), imperatorin]	36.1 ± 0.91 µM	> 100 µM	52.6 ± 4.19 µM	42.2 ± 0.88 µM	0.727	0.62	0.783	0.66	CA on MDR cells (IC50) [2]: without any toxicity; CA on NIH/3T3 cells (IC50) [7]: no toxic activity
